Consider six compounds from ChEMBL document CHEMBL3112427, “Insights into the mechanism of streptonigrin-induced protein arginine deiminase inactivation” (Bioorg Med Chem, 2014).

Data set [1] relates to Protein-arginine deiminase type-4 (Homo sapiens), Q9UM07 [C645A]. Put plainly: Binding affinity to PAD4 C645A mutant (unknown origin) assessed as mass shift of enzyme at 1:10 enzyme to compound ratio preincubated for 1 hr followed by overnight dialysis in double distilled water by MALDI mass spectrometric analysis in presence of catalase.
Data set [2] concerns the target T1, Protein-arginine deiminase type-4 (Homo sapiens, UniProt Q9UM07). Put plainly: Binding affinity to recombinant wild-type PAD4 (unknown origin) assessed as mass shift of enzyme at 1:10 enzyme to compound ratio preincubated for 1 hr followed by overnight dialysis in double distilled water by MALDI mass spectrometric analysis in presence of catalase.
Data set [3] deals with Protein-arginine deiminase type-4 (Homo sapiens), Q9UM07 [C645A]. Put plainly: Binding affinity to PAD4 C645A mutant (unknown origin) assessed as mass shift of enzyme at 1:10 enzyme to compound ratio preincubated for 1 hr followed by overnight dialysis in double distilled water by MALDI mass spectrometric analysis in presence of superoxide dismutase.
In data set [4] the target is T1, Protein-arginine deiminase type-4. Put plainly: Binding affinity to recombinant wild-type PAD4 (unknown origin) assessed as mass shift of enzyme at 1:10 enzyme to compound ratio preincubated for 1 hr followed by overnight dialysis in double distilled water by MALDI mass spectrometric analysis in presence of superoxide dismutase.
The subject of data set [5] is Protein-arginine deiminase type-4 (Homo sapiens), Q9UM07 [C645A]. Put plainly: Binding affinity to PAD4 C645A mutant (unknown origin) assessed as mass shift of enzyme at 1:10 enzyme to compound ratio preincubated for 1 hr followed by overnight dialysis in double distilled water by MALDI mass spectrometric analysis.
Data set [6] relates to Protein-arginine deiminase type-2 (Homo sapiens), Q9Y2J8 [C647A]. Put plainly: Binding affinity to PAD2 C647A mutant (unknown origin) assessed as mass shift of enzyme at 1:10 enzyme to compound ratio preincubated for 1 hr followed by overnight dialysis in double distilled water by MALDI mass spectrometric analysis.
Data set [7] addresses T2, Protein-arginine deiminase type-2 (Homo sapiens, UniProt Q9Y2J8). Put plainly: Binding affinity to recombinant wild-type PAD2 (unknown origin) assessed as mass shift of enzyme at 1:10 enzyme to compound ratio preincubated for 1 hr followed by overnight dialysis in double distilled water by MALDI mass spectrometric analysis.
Data set [8] has as its target T1, Protein-arginine deiminase type-4. Put plainly: Binding affinity to recombinant wild-type PAD4 (unknown origin) assessed as mass shift of enzyme at 1:10 enzyme to compound ratio preincubated for 1 hr followed by overnight dialysis in double distilled water by MALDI mass spectrometric analysis.
The target is the same in data set [9]. Put plainly: Competitive inhibition of recombinant wild-type PAD4 (unknown origin) at 1 to 50 uM by fluorescence polarization-ABPP assay in presence of RFA. The conditions noted are these: in the assay text read “gel-based competitive ABPP assay” for “fluorescence polarization-ABPP assay”. An outline of the steps: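 Wild-type PAD4 (2 µM final) labelled with RFA (10 µM final) plus 10 mM calcium in the presence of competitor (0–50 µM final). Quenched with SDS loading buffer, boiled 20 min, run on 12% SDS-PAGE; in-gel fluorescence imaged and quantified.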

For data set [10], the target named is T3, Protein-arginine deiminase type-3 (Homo sapiens, UniProt Q9ULW8).
T3 sequence (Q9ULW8 whole entry): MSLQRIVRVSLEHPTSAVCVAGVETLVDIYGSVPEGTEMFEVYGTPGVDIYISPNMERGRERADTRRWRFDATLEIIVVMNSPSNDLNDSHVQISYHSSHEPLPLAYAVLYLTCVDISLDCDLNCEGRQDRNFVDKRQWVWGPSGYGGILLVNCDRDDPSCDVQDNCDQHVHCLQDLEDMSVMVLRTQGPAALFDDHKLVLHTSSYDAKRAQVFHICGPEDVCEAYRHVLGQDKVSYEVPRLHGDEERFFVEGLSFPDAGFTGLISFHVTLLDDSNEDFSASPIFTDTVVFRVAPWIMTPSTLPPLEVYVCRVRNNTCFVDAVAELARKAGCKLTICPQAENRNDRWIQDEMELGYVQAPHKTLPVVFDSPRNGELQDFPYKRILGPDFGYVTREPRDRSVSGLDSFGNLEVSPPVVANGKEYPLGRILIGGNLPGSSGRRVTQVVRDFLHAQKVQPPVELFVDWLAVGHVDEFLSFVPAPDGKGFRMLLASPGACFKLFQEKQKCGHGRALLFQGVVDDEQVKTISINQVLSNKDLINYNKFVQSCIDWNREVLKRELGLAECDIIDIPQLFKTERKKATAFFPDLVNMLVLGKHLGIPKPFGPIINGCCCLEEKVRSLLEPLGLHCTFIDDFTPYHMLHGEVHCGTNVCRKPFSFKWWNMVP
Put plainly: Inhibition of recombinant wild-type PAD3 (unknown origin) using N-alpha-Benzoyl-L-arginine amide as substrate preincubated for 15 mins followed by substrate addition measured after 15 mins by COLDER assay.

In data set [11] the target is T2, Protein-arginine deiminase type-2. Put plainly: Inhibition of recombinant wild-type PAD2 (unknown origin) using N-alpha-Benzoyl-L-arginine ethyl ester as substrate preincubated for 15 mins followed by substrate addition measured after 15 mins by COLDER assay.
The target of data set [12] is T4, Protein-arginine deiminase type-1 (Homo sapiens, UniProt Q9ULC6).
T4 sequence (Q9ULC6 whole entry): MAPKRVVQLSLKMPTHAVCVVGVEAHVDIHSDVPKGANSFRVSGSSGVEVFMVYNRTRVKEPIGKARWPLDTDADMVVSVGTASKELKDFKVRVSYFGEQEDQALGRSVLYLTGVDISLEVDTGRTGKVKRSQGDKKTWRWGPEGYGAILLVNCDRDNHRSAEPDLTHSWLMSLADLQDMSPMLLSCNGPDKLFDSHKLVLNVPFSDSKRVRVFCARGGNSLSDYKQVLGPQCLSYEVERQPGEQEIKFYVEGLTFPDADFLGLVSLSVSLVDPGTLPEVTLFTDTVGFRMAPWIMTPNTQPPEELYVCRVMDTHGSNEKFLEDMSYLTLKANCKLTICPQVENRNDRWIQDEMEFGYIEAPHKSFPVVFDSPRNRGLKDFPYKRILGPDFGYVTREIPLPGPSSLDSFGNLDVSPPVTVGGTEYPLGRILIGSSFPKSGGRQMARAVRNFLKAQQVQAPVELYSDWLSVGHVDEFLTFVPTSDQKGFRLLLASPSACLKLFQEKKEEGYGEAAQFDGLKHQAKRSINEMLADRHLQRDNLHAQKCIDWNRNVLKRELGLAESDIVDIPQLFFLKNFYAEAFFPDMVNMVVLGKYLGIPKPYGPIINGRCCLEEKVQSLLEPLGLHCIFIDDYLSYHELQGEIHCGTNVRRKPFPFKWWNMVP
Put plainly: Inhibition of recombinant wild-type PAD1 (unknown origin) using N-alpha-Benzoyl-L-arginine amide as substrate preincubated for 15 mins followed by substrate addition measured after 15 mins by COLDER assay.

Data set [13] deals with T2, Protein-arginine deiminase type-2. As to conditions: at 0.1 to 2.5 µM.
The subject of data set [14] is NIH3T3. Put plainly: Cytotoxicity against mouse NIH/3T3 cells after 3 days by XTT-PMS assay. As to conditions: NIH3T3, 72 h.
For data set [15], the system named is U2OS. Put plainly: Cytotoxicity against human U2OS cells after 3 days by XTT-PMS assay. As to conditions: 72 h.
Data set [16] relates to NIH3T3. Put plainly: Cytotoxicity against mouse NIH/3T3 cells assessed as cell viability at 10 uM after 3 days by XTT-PMS assay relative to control. The data set is classed as cell-based. As to conditions: nih3t3, 72 h. The procedure, abridged:
(§1)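 U2OS or NIH 3T3 cells (2.5 × 10^4 cells/mL) plated in 48-well format (n=4) and dosed with 10 µM compound for 3 days. XTT-PMS activated reagent then added for 4 h of colour development; formazan absorbance read at 475 nm.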

Data set [17] relates to U2OS. Put plainly: Cytotoxicity against human U2OS cells assessed as cell viability at 10 uM after 3 days by XTT-PMS assay relative to control. The class given is functional. The conditions noted are these: for viability at 10 µM: 72 h, read-out: Activity. The procedure, abridged: as §1
Data set [18] concerns the target T1, Protein-arginine deiminase type-4. Put plainly: Irreversible inhibition of recombinant wild-type PAD4 (unknown origin) using N-alpha-Benzoyl-L-arginine ethyl ester as substrate assessed as residual activity at 170-fold excess of compound after 1 hr by dialysis method. An outline of the steps:
(§2)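 Wild-type PAD2 or PAD4 (0.6 µM final) incubated 1 h with compound (170-fold excess) or no compound in Reaction Buffer, then dialysed 20 h against Long-Term Storage Buffer (Tris-HCl pH 7.6, 1 mM EDTA, 500 mM NaCl, 2 mM DTT, 10% glycerol). Residual activity measured with 10 mM BAEE, quenched in liquid N2, and expressed relative to separately dialysed untreated enzyme (100%).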

For data set [19], the target named is T5, Protein-arginine deiminase type-3 (Homo sapiens) (UniProt Q9ULW8).
T5 sequence (whole entry): T3 sequence (Q9ULW8 whole entry)
Put plainly: Irreversible inhibition of recombinant wild-type PAD3 (unknown origin) using N-alpha-Benzoyl-L-arginine amide as substrate assessed as residual activity at 170-fold excess of compound after 1 hr by dialysis method.

Data set [20] deals with T2, Protein-arginine deiminase type-2. Put plainly: Irreversible inhibition of recombinant wild-type PAD2 (unknown origin) using N-alpha-Benzoyl-L-arginine ethyl ester as substrate assessed as residual activity at 170-fold excess of compound after 1 hr by dialysis method. The procedure, abridged:
as §2

The target in data set [21] is T6, Protein-arginine deiminase type-1 (Homo sapiens) (UniProt Q9ULC6).
T6 sequence (whole entry): T4 sequence (Q9ULC6 whole entry)
Put plainly: Irreversible inhibition of recombinant wild-type PAD1 (unknown origin) using N-alpha-Benzoyl-L-arginine amide as substrate assessed as residual activity at 170-fold excess of compound after 1 hr by dialysis method.

In data set [22] the target is T1, Protein-arginine deiminase type-4. Put plainly: Inhibition of recombinant wild-type PAD4 (unknown origin) using N-alpha-Benzoyl-L-arginine ethyl ester as substrate preincubated for 15 mins followed by substrate addition measured after 15 mins by COLDER assay.
For data set [23], the target named is T2, Protein-arginine deiminase type-2. Put plainly: Inhibition of recombinant wild-type PAD2 (unknown origin) using N-alpha-Benzoyl-L-arginine ethyl ester as substrate preincubated for 10 mins followed by substrate addition measured after 15 mins by COLDER assay.
Data set [24] has as its target T1, Protein-arginine deiminase type-4. Put plainly: Inhibition of recombinant wild-type PAD4 (unknown origin) using N-alpha-Benzoyl-L-arginine ethyl ester as substrate preincubated for 10 mins followed by substrate addition measured after 15 mins by COLDER assay.
Data set [25] shares this target. As to conditions: 0.5 uM.
Data set [26] has as its target T2, Protein-arginine deiminase type-2.
For data set [27], the target named is T1, Protein-arginine deiminase type-4.

Each structure is given as a SMILES string. Active and inactive are the calls of the source. The rule behind the calls is not given here.

Chain of Protein-arginine deiminase type-4 (Homo sapiens), Q9UM07 [C645A] (Q9UM07 whole entry C645A): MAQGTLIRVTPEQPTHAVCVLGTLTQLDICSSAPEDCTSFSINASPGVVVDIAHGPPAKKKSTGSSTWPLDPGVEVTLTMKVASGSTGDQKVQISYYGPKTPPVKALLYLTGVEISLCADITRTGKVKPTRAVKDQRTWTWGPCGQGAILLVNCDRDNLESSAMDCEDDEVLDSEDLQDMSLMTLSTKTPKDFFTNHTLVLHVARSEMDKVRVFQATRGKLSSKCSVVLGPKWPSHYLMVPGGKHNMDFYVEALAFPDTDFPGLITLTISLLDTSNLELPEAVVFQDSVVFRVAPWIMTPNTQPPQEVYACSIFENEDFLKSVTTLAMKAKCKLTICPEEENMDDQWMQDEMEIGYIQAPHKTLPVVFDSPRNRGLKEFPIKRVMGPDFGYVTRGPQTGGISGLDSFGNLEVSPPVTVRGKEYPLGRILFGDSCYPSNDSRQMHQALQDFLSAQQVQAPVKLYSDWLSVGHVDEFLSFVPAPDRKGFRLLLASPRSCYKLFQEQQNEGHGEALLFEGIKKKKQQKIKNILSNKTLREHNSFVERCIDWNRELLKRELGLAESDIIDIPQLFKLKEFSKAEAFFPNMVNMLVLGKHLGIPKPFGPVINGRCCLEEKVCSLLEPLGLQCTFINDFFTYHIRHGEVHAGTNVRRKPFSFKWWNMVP
T2 sequence (Q9Y2J8 whole entry): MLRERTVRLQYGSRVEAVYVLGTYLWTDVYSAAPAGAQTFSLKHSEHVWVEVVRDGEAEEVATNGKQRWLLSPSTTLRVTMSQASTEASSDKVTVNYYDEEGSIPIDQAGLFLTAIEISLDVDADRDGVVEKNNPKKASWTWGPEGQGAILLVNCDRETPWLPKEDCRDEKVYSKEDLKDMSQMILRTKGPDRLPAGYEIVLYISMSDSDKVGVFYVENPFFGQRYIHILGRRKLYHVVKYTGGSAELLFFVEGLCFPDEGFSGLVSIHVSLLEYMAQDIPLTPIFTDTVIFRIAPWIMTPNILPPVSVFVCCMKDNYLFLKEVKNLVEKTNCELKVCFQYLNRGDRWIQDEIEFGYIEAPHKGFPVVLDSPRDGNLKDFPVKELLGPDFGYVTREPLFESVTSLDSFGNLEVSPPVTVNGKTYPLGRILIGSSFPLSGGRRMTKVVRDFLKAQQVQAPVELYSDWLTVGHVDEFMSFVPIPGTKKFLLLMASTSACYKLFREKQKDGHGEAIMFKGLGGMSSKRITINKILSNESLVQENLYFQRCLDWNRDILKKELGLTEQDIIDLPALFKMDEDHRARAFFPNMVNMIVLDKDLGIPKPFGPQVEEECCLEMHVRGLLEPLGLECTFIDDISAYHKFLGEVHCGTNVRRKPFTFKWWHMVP
Chain of Protein-arginine deiminase type-2 (Homo sapiens), Q9Y2J8 [C647A] (Q9Y2J8 whole entry C647A): as the sequence (Q9Y2J8 whole entry) above, with C647A counted along it
T1 sequence (Q9UM07 whole entry): as the sequence (Q9UM07 whole entry C645A) above, with A645C counted along it

Consider `COC1=C(N)C(=O)c2nc(-c3nc(C(=O)O)c(C)c(-c4ccc(OC)c(OC)c4O)c3N)ccc2C1=O` [STREPTONIGRIN], for which the outcome in data set [1], in [2], in [3], in [4], in [5] and in data set [6] was Active. For the same compound, the result in [7] and in data set [8] was Active. The inhibition entry in [9] and in data set [13] was “Active” each time. Further, the half-maximal inhibitory concentration (IC50) was 430 nM in [10], 26100 nM in data set [11] and 48300 nM in [12].

Turning to `NC1=CC(=O)c2ccc(-c3cccc(C(=O)O)n3)nc2C1=O`, the half-maximal effective concentration (EC50) in data set [14] was found to be 61700 nM; in data set [15], 58300 nM. Also, in [16], the outcome was Active. In addition, the result in data set [17], in data set [1], in [2], in [3], in data set [4] and in data set [5] was Active. Besides, the result in [6], in data set [7] and in [8] was Active. The inhibition result in data set [9] and in [13] was “Active” in each case. In addition, the result in data set [18], in data set [19], in [20] and in [21] was inactive. The IC50 in [10] came out at 710 nM; in data set [11], 200 nM; in data set [12], 70 nM.

In the case of `NC1=C(Br)C(=O)c2cccnc2C1=O`, the Activity result in data set [16] is on record as “<= 30%”. Moreover, the viability at 10 µM in data set [17] was ≤ 30%.

Consider `NC1=CC(=O)c2cccnc2C1=O`, for which the figures for the concentration giving a half-maximal response (EC50) in data set [14] and in [15] were 1100 nM and 800 nM, respectively. Moreover, the Activity entry in data set [16] is listed as “<= 30%”. Besides, in [17], the viability at 10 µM is ≤ 30%. Further, the half-inhibitory concentration (IC50) was 1000 nM in data set [22], 170 nM in data set [10], 740 nM in [11] and 960 nM in data set [12].

`NC1=CC(=O)c2ccc(-c3ccccn3)nc2C1=O`: the concentration giving a half-maximal response (EC50) amounted to 600 nM in data set [14] and 400 nM in data set [15]. The Activity result in data set [16] is given as “<= 30%”. Besides, in [17], the viability at 10 µM is ≤ 30%. The result in [1], in data set [2], in [3], in [4], in data set [5] and in data set [6] was Active. Further, the outcome in [7] and in [8] was Active. Further, the inhibition result in data set [9], in data set [25] and in data set [13] was “Active” throughout. The Ki was found to be 8080 nM in data set [23] and 20100 nM in [24]. The half-inhibitory concentration (IC50) in data set [22] is 640 nM; in [10] it was 130 nM; in data set [11], 320 nM; in data set [12], 950 nM. In addition, the Kinact in data set [26] turned out to be 0.07 min⁻¹; in data set [27], 0.12 min⁻¹.

For the compound `COC1=C(Br)C(=O)c2ncccc2C1=O`, in data set [16], the outcome was Active. In addition, the outcome in [17] was Active. Moreover, the IC50 in data set [22] came to 3300 nM; in data set [10], 4400 nM; in [11] it was 6320 nM; in [12], 4550 nM.
